≈ marks a conversion by molar mass, not a printed value.
Columns and labels:
Format in all cases: functional
Enterococcus faecium = experiment: Antibacterial activity against VanA-resistant Enterococcus faecium
Outline: (§1)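 Broth microdilution MIC per CLSI guidelines, incubated at 35°C. Cation-adjusted Mueller-Hinton broth for nonfastidious organisms and staphylococci. Streptococci tested in the same broth with 3% lysed horse blood. Anaerobes tested in supplemented Brucella broth inside an anaerobe chamber (5% CO2, 5% H2, 90% N2), read after 48 h. Strains were mainly recent clinical isolates with confirmed identity.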

Listeria monocytogenes = experiment: Antibacterial activity against Listeria monocytogenes
Outline: (§2)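 Broth microdilution MIC following CLSI guidelines, in cation-adjusted Mueller-Hinton broth containing 3% lysed horse blood, incubated at 35°C. Clinical isolates with identity confirmed. Reported as MIC range, MIC50 and MIC90.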

Legionella pneumophila = experiment: Antibacterial activity against Legionella pneumophila
Outline: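 Broth microdilution MIC per CLSI guidelines, run in buffered yeast extract α-ketoglutarate broth at 35°C and read after 48 h.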

Klebsiella aerogenes = experiment: Antibacterial activity against Enterobacter aerogenes
Outline: (§3)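 Broth microdilution MIC following CLSI guidelines, in cation-adjusted Mueller-Hinton broth, incubated at 35°C. Recent clinical isolates and reference strains, with identity confirmed by automated and standard microbiological methods. Results reported as MIC range, MIC50 and MIC90.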

Enterobacter cloacae = experiment: Antibacterial activity against Enterobacter cloacae; outline: as §3
Klebsiella pneumoniae [1] = experiment: Antibacterial activity against Klebsiella pneumoniae; outline: as §3
Klebsiella pneumoniae [2] = experiment: Antibacterial activity against beta-lactamase positive Klebsiella pneumoniae
Outline: (§4)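 MIC by CLSI broth microdilution for nonfastidious organisms, in cation-adjusted Mueller-Hinton broth incubated at 35°C.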

Morganella morganii = experiment: Antibacterial activity against Morganella morganii; outline: as §3
Proteus mirabilis = experiment: Antibacterial activity against Proteus mirabilis; outline: as §3
Burkholderia cepacia = experiment: Antibacterial activity against Burkholderia cepacia; outline: as §3
Pseudomonas aeruginosa = experiment: Antibacterial activity against Pseudomonas aeruginosa; outline: as §3
[3] = test system: Stenotrophomonas maltophilia; experiment: Antibacterial activity against Stenotrophomonas maltophilia; outline: as §3
Fusobacterium sp. = experiment: Antibacterial activity against Fusobacterium sp.
Outline: (§5)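 Anaerobic broth microdilution MIC following CLSI guidelines, in supplemented Brucella broth. Run in an anaerobe chamber under 5% CO2, 5% H2 and 90% N2 at 35°C, and read after 48 h. Reported as MIC range, MIC50 and MIC90.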

[4] = test system: Peptostreptococcus anaerobius; experiment: Antibacterial activity against Peptostreptococcus anaerobius; outline: as §5
[5] = test system: Peptoniphilus asaccharolyticus; experiment: Antibacterial activity against Peptostreptococcus asaccharolyticus; outline: as §5
Streptococcus pyogenes = experiment: Antibacterial activity against Streptococcus pyogenes
Outline: (§6)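 Broth microdilution MIC following CLSI guidelines, in cation-adjusted Mueller-Hinton broth with 3% lysed horse blood. Plates incubated at 35°C. Clinical isolates and reference strains, with identity confirmed by standard microbiological methods.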

Clostridioides difficile = experiment: Antibacterial activity against Clostridium difficile; outline: as §5
[6] = test system: Bacteroides thetaiotaomicron; experiment: Antibacterial activity against Bacteroides thetaiotaomicron; outline: as §5
Staphylococcus aureus = experiment: Antibacterial activity against oxacillin-resistant Staphylococcus aureus; outline: as §1
[7] = test system: Staphylococcus epidermidis; experiment: Antibacterial activity against oxacillin-susceptible Staphylococcus epidermidis; outline: as §4
[8] = test system: Staphylococcus saprophyticus; experiment: Antibacterial activity against Staphylococcus saprophyticus; outline: as §3
Staphylococcus warneri = experiment: Antibacterial activity against Staphylococcus warneri; outline: as §3
Alloiococcus otitis = experiment: Antibacterial activity against Alloiococcus otitidis
Outline: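 MIC by broth microdilution following CLSI guidelines, in cation-adjusted Mueller-Hinton broth with 3% lysed horse blood. Incubated at 35°C and read after 48 h. Reported as MIC range, MIC50 and MIC90.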

Streptococcus agalactiae = experiment: Antibacterial activity against Streptococcus agalactiae; outline: as §2
Streptococcus pneumoniae [9] = experiment: Antibacterial activity against penicillin-susceptible Streptococcus pneumoniae; outline: as §1
Streptococcus pneumoniae [10] = experiment: Antibacterial activity against penicillin-resistant Streptococcus pneumoniae; outline: as §1
Streptococcus pneumoniae [11] = experiment: Antibacterial activity against levofloxacin-resistant Streptococcus pneumoniae; outline: as §1
Enterococcus faecalis = experiment: Antibacterial activity against VanA-resistant Enterococcus faecalis; outline: as §1
Prevotella corporis = experiment: Antibacterial activity against Prevotella corporis; outline: as §5
Prevotella sp. = experiment: Antibacterial activity against Prevotella sp.; outline: as §5
Neisseria meningitidis = experiment: Antibacterial activity against Neisseria meningitidis
Outline: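 MIC by broth microdilution in gonococcal broth, incubated at 35°C in 5% CO2. Reported as MIC range, MIC50 and MIC90.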

Streptococcus salivarius = experiment: Antibacterial activity against Streptococcus salivarius; outline: as §6
Streptococcus viridans = experiment: Antibacterial activity against Streptococcus viridans; outline: as §6
[12] = test system: Parabacteroides distasonis; experiment: Antimicrobial activity against Bacteroides distasonis
Outline: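 Anaerobic broth microdilution MIC following CLSI guidelines, in supplemented Brucella broth. Incubated at 35°C in a chamber under 5% CO2, 5% H2 and 90% N2. Read after 48 h.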

COc1c(N2CCNC(C)C2)c(F)cc2c(=O)c(C(=O)O)cn(C3CC3)c12 (configuration not stated) [GATIFLOXACIN]
MIC50 (Enterococcus faecium): 32 µg/mL (≈ 85.2 µM) | MIC90 (Enterococcus faecium): 64 µg/mL (≈ 170 µM) | MIC50 (Listeria monocytogenes): 0.5 µg/mL (≈ 1.33 µM) | MIC90 (Listeria monocytogenes): 1 µg/mL (≈ 2.66 µM) | MIC50 (Legionella pneumophila): 0.008 µg/mL (≈ 0.0213 µM) | MIC90 (Legionella pneumophila): 0.008 µg/mL (≈ 0.0213 µM) | MIC50 (Klebsiella aerogenes): 1 µg/mL (≈ 2.66 µM) | MIC90 (Klebsiella aerogenes): 32 µg/mL (≈ 85.2 µM) | MIC50 (Enterobacter cloacae): 0.06 µg/mL (≈ 0.16 µM) | MIC90 (Enterobacter cloacae): 1 µg/mL (≈ 2.66 µM) | MIC50 (Klebsiella pneumoniae [1]): 0.06 µg/mL (≈ 0.16 µM) | MIC90 (Klebsiella pneumoniae [1]): 0.5 µg/mL (≈ 1.33 µM) | MIC50 (Klebsiella pneumoniae [2]): 1 µg/mL (≈ 2.66 µM) | MIC90 (Klebsiella pneumoniae [2]): 16 µg/mL (≈ 42.6 µM) | MIC50 (Morganella morganii): 0.25 µg/mL (≈ 0.666 µM) | MIC90 (Morganella morganii): 32 µg/mL (≈ 85.2 µM) | MIC50 (Proteus mirabilis): 0.25 µg/mL (≈ 0.666 µM) | MIC90 (Proteus mirabilis): 4 µg/mL (≈ 10.7 µM) | MIC50 (Burkholderia cepacia): 4 µg/mL (≈ 10.7 µM) | MIC90 (Burkholderia cepacia): 16 µg/mL (≈ 42.6 µM) | MIC50 (Pseudomonas aeruginosa): 1 µg/mL (≈ 2.66 µM) | MIC90 (Pseudomonas aeruginosa): 64 µg/mL (≈ 170 µM) | MIC50 [3]: 1 µg/mL (≈ 2.66 µM) | MIC90 [3]: 8 µg/mL (≈ 21.3 µM) | MIC (Fusobacterium sp.): 0.015 µg/mL (≈ 0.04 µM) | MIC [4]: 0.06 µg/mL (≈ 0.16 µM) | MIC [5]: 0.06 µg/mL (≈ 0.16 µM) | MIC50 (Streptococcus pyogenes): 0.25 µg/mL (≈ 0.666 µM) | MIC90 (Streptococcus pyogenes): 0.5 µg/mL (≈ 1.33 µM) | MIC50 (Clostridioides difficile): 0.5 µg/mL (≈ 1.33 µM) | MIC90 (Clostridioides difficile): 0.5 µg/mL (≈ 1.33 µM) | MIC50 [6]: 4 µg/mL (≈ 10.7 µM) | MIC90 [6]: 16 µg/mL (≈ 42.6 µM) | MIC50 (Staphylococcus aureus): 4 µg/mL (≈ 10.7 µM) | MIC90 (Staphylococcus aureus): 8 µg/mL (≈ 21.3 µM) | MIC [7]: 0.125 µg/mL (≈ 0.333 µM) | MIC50 [8]: 0.25 µg/mL (≈ 0.666 µM) | MIC90 [8]: 0.25 µg/mL (≈ 0.666 µM) | MIC (Staphylococcus warneri): 0.125 µg/mL (≈ 0.333 µM) | MIC50 (Alloiococcus otitis): 0.06 µg/mL (≈ 0.16 µM) | MIC90 (Alloiococcus otitis): 0.06 µg/mL (≈ 0.16 µM) | MIC50 (Streptococcus agalactiae): 0.25 µg/mL (≈ 0.666 µM) | MIC90 (Streptococcus agalactiae): 0.25 µg/mL (≈ 0.666 µM) | MIC50 (Streptococcus pneumoniae [9]): 0.25 µg/mL (≈ 0.666 µM) | MIC90 (Streptococcus pneumoniae [9]): 0.5 µg/mL (≈ 1.33 µM) | MIC50 (Streptococcus pneumoniae [10]): 0.25 µg/mL (≈ 0.666 µM) | MIC90 (Streptococcus pneumoniae [10]): 1 µg/mL (≈ 2.66 µM) | MIC50 (Streptococcus pneumoniae [11]): 4 µg/mL (≈ 10.7 µM) | MIC90 (Streptococcus pneumoniae [11]): 4 µg/mL (≈ 10.7 µM) | MIC (Enterococcus faecalis): 8 µg/mL (≈ 21.3 µM) | MIC50 (Prevotella corporis): 0.25 µg/mL (≈ 0.666 µM) | MIC90 (Prevotella corporis): 0.5 µg/mL (≈ 1.33 µM) | MIC50 (Prevotella sp.): 0.25 µg/mL (≈ 0.666 µM) | MIC90 (Prevotella sp.): 0.5 µg/mL (≈ 1.33 µM) | MIC50 (Neisseria meningitidis): 0.004 µg/mL (≈ 0.0107 µM) | MIC90 (Neisseria meningitidis): 0.008 µg/mL (≈ 0.0213 µM) | MIC50 (Streptococcus salivarius): 0.5 µg/mL (≈ 1.33 µM) | MIC90 (Streptococcus salivarius): 0.5 µg/mL (≈ 1.33 µM) | MIC50 (Streptococcus viridans): 0.5 µg/mL (≈ 1.33 µM) | MIC90 (Streptococcus viridans): 0.5 µg/mL (≈ 1.33 µM) | MIC50 [12]: 4 µg/mL (≈ 10.7 µM) | MIC90 [12]: 16 µg/mL (≈ 42.6 µM)

— ChEMBL document CHEMBL1147105, “In vitro and in vivo activities of PD 0305970 and PD 0326448, new bacterial gyrase/topoisomerase inhibitors with potent antibacterial activities versus multidrug-resistant gram-positive and fastidious organism groups” (2007)
